Data: article PMC5587398 (Journal of pharmaceutical and biomedical analysis, 2017)

How the values were obtained:
[1] = Pharmacokinetic study in mice after single oral dose; assay type: in vivo, male C57BL/6 mice
Outline: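 Male C57BL/6 mice (~30 g; 12 total, n=4 per time point) got a single 30 mg/kg gavage, 10 mL/kg, in 20 mM citric buffer (pH~3). K2EDTA blood was drawn at 0.167–24 hr and the plasma stored at -80°C. Plasma was precipitated with ACN/MeOH 7/3 containing deuterated IS, then run on HILIC amide +ESI SRM (0.01–25 µM calibration). Non-compartmental parameters were taken from mean concentrations per time point.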

[2] = Pharmacokinetic study in rats after single oral dose; assay type: in vivo, male Sprague-Dawley rats; conditions: plasma
Outline: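 Male Sprague-Dawley rats (~300 g, n=4) got a single 30 mg/kg oral gavage, 10 mL/kg, in 20 mM citric buffer (pH~3). K2EDTA blood was drawn at 0.167, 0.5, 1, 2, 3, 5, 7 and 24 hr, and plasma was stored at -80°C. Analysis used IS-containing ACN/MeOH precipitation and HILIC-UPLC-MS/MS. Non-compartmental analysis used linear-trapezoidal AUC; t1/2 = 0.693/λ, with λ from ≥3 terminal points.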

[3] = male, C57BL/6, mouse, plasma, po, 30 mg/kg
[4] = male, Sprague-Dawley, rat, po, 30 mg/kg

half-life ([1]; male, C57BL/6 (mice), Sprague-Dawley (rats), mouse, plasma, po, 30 mg/kg): 7 to 8 h | AUC(0-inf) [1, 3]: 84100 ng·h/mL | Cmax [1, 3]: 5620 ng/mL | Tmax [1, 3]: 5 h | absorption after PO administration ([1]; rodents (mice and rats), PO administration, summary statement): well absorbed | t(1/2) ([2]; male SD rats (n=4), 30 mg/kg PO single dose, mean ± SD): 7.9 ± 0.9 h | AUC(0-inf) [2, 4]: 91700 ± 18000 ng·h/mL | Cmax [2, 4]: 13300 ± 2600 ng/mL | Tmax [2, 4]: 0.58 ± 0.48 h
SMILES: NC1=NCCN1CC(=O)O [cyclocreatine, 1-Carboxymethyl-2-iminoimidazolidine]
